High-throughput results (PubChem)
CHO-K1 Ca ag = nonselective activator or artifact in parental CHO-K1 cells | activation, % at 3 µM | AID 602248 | Fluo-8 calcium fluorescence; scaled to maximal ATP response, vehicle zero | 360,000 tested, 0.48% active; in the data active = activation above about 15%;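 note: untransfected CHO-K1 host cells lacking M1 receptor as counterscreen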
TRPN1 ag = activates the zebrafish TRPN1 channel; HEK293 zebrafish TRPN1-YFP, Fluo-8 calcium fluorescence; 100% = response to 87 µM carbachol; activation, % at 3 µM; 220,000 tested, 0.18% active; AID 1424;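 active = activation above its plate's cutoff, the mean activation of test wells on that plate plus 3 SD, cut at about 19% in these data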
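Material: zebrafish TRPN1-YFP in HEK293 cells; Doses: single test compound dose, 3 µM nominal, 0.3% DMSO; Timing: dye loading 1 h at 37 °C, then 30 min room temperature; Technique: intracellular calcium fluorescence with Fluo-8; Benchmarks: high carbachol 87 µM, low DMSO alone.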
TRPML3 agonist = agonists of human TRPML3 channel | Q8TDD5 | HEK293 TRPML3-YFP, Fluo-8 calcium fluorescence; 100% = the carbachol control signal | activation, % at 3 µM | 220,000 tested, 0.29% active | AID 1448;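 active = activation above its plate's cutoff, the mean activation of the plate's test wells plus 3 SD, cut at about 12% in these data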
Target sequence (Q8TDD5 whole entry, looked up): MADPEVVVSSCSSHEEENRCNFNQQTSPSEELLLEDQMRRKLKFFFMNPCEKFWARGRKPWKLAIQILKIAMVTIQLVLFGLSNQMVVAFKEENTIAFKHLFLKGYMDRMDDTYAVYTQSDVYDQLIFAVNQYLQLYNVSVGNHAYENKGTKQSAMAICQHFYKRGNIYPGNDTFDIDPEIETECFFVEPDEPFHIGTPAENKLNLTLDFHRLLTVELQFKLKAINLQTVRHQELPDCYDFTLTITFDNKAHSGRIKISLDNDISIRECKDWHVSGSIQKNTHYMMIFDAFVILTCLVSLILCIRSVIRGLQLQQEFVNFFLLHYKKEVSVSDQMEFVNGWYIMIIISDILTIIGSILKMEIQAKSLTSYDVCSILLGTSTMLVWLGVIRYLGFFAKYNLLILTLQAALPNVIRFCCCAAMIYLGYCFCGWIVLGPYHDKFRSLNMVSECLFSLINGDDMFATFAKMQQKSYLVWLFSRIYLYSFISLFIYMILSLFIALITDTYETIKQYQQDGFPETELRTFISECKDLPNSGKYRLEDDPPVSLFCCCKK
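Material: HEK293 cells stably carrying human TRPML3-YFP; compound dosing: single dose, 3 µM final nominal compound, 0.3% DMSO final; incubation: 1-h 37 °C dye load, 5-s basal, 120-s post-compound reads; technique: Fluo-8 intracellular calcium fluorescence, excitation 470-495 nm, emission 515-575 nm; read-out basis: percent activation from peak-to-basal fluorescence ratio, scaled between DMSO and carbachol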
CHO-K1 Ca PAM = M1 PAM counterscreen hit in parental CHO-K1 cells; ATP EC20, Fluo-8 calcium fluorescence; 0% at ATP EC20, 100% at ATP max; 360,000 tested, 0.02% active; activation, % at 3 µM;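 active = activation above the run cutoff, the mean activation of all test compounds plus 3 SD, cut at about 40% in these data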;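 note: peak over basal fluorescence ratio in a 140 s read after ATP addition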
CHO-K1 Ca antag = counter-screen for M1 antagonists: effect in parental CHO-K1 cells; 360,000 tested, 0.6% active; inhibition, % at 3 µM; ATP-induced calcium, Fluo-8 fluorescence;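 active = inhibition above a per-plate cutoff, the plate's mean sample inhibition plus 3 SD, cut at about 24% in these data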
Numbers stand for hits. Hits are enriched below; roughly 1.2% of the tested compounds scored in any of these assays.

O=C(NCC1CCCO1)Nc1ccc(Cl)cc1 (centres undefined) was read as CHO-K1 Ca ag inactive, TRPN1 ag inactive, TRPML3 agonist inactive, CHO-K1 Ca PAM inactive and CHO-K1 Ca antag inactive.
COc1cccc(N=Nc2ccc3cccnc3c2O)c1 was read as CHO-K1 Ca ag 38, CHO-K1 Ca PAM inactive and CHO-K1 Ca antag inactive.
Screening Cc1cc(C)c(S(=O)(=O)Cc2ccccc2)c(=O)[nH]1 returned CHO-K1 Ca ag inactive, TRPN1 ag inactive, TRPML3 agonist inactive, CHO-K1 Ca PAM inactive and CHO-K1 Ca antag 24.6.
For COc1ccc(CN2CCC2(C)C(=O)NCc2ccc3c(c2)OCO3)c2ccccc12 (centres undefined) the results were CHO-K1 Ca ag inactive, CHO-K1 Ca PAM inactive and CHO-K1 Ca antag inactive.
`CC(=O)C(=Cc1cccc(C#N)c1)C(=O)c1ccccc1` gave CHO-K1 Ca ag inactive, CHO-K1 Ca PAM inactive and CHO-K1 Ca antag inactive.
`COc1ccccc1NC(=S)NCCSc1ccc(Cl)cc1` gave CHO-K1 Ca ag inactive, TRPN1 ag inactive, TRPML3 agonist inactive, CHO-K1 Ca PAM inactive and CHO-K1 Ca antag inactive.
For O=C(Nc1ccccc1)c1cc(C2CCCCN2S(=O)(=O)c2ccc(F)cc2F)on1 (centres undefined) the results were CHO-K1 Ca ag inactive, CHO-K1 Ca PAM inactive and CHO-K1 Ca antag inactive.
`Cn1nc(C(C)(C)C)cc1NC(=O)C1(C)CCN1C(=O)Cc1ccc(-c2ccccc2)cc1` (centres undefined) gave CHO-K1 Ca ag inactive, CHO-K1 Ca PAM inactive and CHO-K1 Ca antag inactive.
For CCCCCCCCCCn1c2c(c(=N)c3c1CCC3)CCC2 the results were CHO-K1 Ca ag inactive, TRPN1 ag inactive, TRPML3 agonist inactive, CHO-K1 Ca PAM inactive and CHO-K1 Ca antag inactive.
Screening CCOC(=O)N1CCN(C(=O)c2ccc(OCC)c(OCC)c2)CC1 returned CHO-K1 Ca ag inactive, TRPN1 ag inactive, TRPML3 agonist inactive, CHO-K1 Ca PAM inactive and CHO-K1 Ca antag 37.
Screening Cc1no[n+]([O-])c1COc1cccc(/C=C2\N=C(c3ccccc3)OC2=O)c1 returned CHO-K1 Ca ag inactive, TRPN1 ag inactive, TRPML3 agonist inactive, CHO-K1 Ca PAM inactive and CHO-K1 Ca antag inactive.
Screening NC(=O)c1cc(-c2ccccc2)sc1NC(=O)CN1CCCCC1 returned CHO-K1 Ca ag inactive, TRPN1 ag inactive, TRPML3 agonist inactive, CHO-K1 Ca PAM inactive and CHO-K1 Ca antag 24.9.
For O=C(NC(c1ccccc1)c1ccccc1)C1CCCO1 (centres undefined) the results were CHO-K1 Ca ag 20.8, TRPN1 ag inactive, TRPML3 agonist inactive, CHO-K1 Ca PAM inactive and CHO-K1 Ca antag inactive.
COc1ccc(OC(F)(F)F)cc1CC1(C)C(=O)Nc2ccc(S(=O)(=O)NC3CCCCC3)cc21 (centres undefined) was read as CHO-K1 Ca ag inactive, CHO-K1 Ca PAM inactive and CHO-K1 Ca antag inactive.
`COc1ccccc1CNC(=O)C1(C)CCN1C(=O)C1(c2ccccc2)CC1` (centres undefined) gave CHO-K1 Ca ag inactive, CHO-K1 Ca PAM inactive and CHO-K1 Ca antag inactive.
`COc1ccccc1/C=C/C=N/n1c(-c2ccc(Cl)cc2)n[nH]c1=S` gave CHO-K1 Ca ag inactive, TRPN1 ag inactive, TRPML3 agonist inactive, CHO-K1 Ca PAM inactive and CHO-K1 Ca antag 53.
For O=C(COC(=O)/C=C/c1ccc(Cl)c(Cl)c1)NC1CCS(=O)(=O)C1 (centres undefined) the results were CHO-K1 Ca ag 16, CHO-K1 Ca PAM inactive and CHO-K1 Ca antag inactive.
CC(Oc1ccc(Cl)cc1)C(=O)Nc1cccc(S(=O)(=O)N2CCCC2)c1 (centres undefined) was read as CHO-K1 Ca ag inactive, CHO-K1 Ca PAM inactive and CHO-K1 Ca antag inactive.
CC(Sc1nnc(CN2CCCC2)n1Cc1ccccc1)C(=O)Nc1ccc(F)cc1 (centres undefined) was read as CHO-K1 Ca ag inactive, CHO-K1 Ca PAM inactive and CHO-K1 Ca antag inactive.
Screening COc1ccccc1N1CCN(Cc2cn[nH]c2-c2ccc(F)cc2)CC1 returned CHO-K1 Ca ag 19, TRPN1 ag inactive, TRPML3 agonist inactive, CHO-K1 Ca PAM inactive and CHO-K1 Ca antag inactive.
`O=C(COC(=O)/C=C/c1ccc(Cl)c(Cl)c1)NC1CCCC1` gave CHO-K1 Ca ag inactive, CHO-K1 Ca PAM inactive and CHO-K1 Ca antag inactive.
`COc1ccc2c3c(cccc13)C(=O)CC2` gave CHO-K1 Ca ag 30.1, CHO-K1 Ca PAM inactive and CHO-K1 Ca antag inactive.
`COc1cc(CNCCNC(=O)c2nonc2N)ccc1OCc1ccc(Cl)nc1` gave CHO-K1 Ca ag 19.9, TRPN1 ag inactive, TRPML3 agonist inactive, CHO-K1 Ca PAM inactive and CHO-K1 Ca antag inactive.
For CC1(C(=O)NS(=O)(=O)c2cccc(C#N)c2)CCN1C(=O)CC1CCCC1 (centres undefined) the results were CHO-K1 Ca ag inactive, CHO-K1 Ca PAM inactive and CHO-K1 Ca antag inactive.
`O=C(CSc1ccsc1[N+](=O)[O-])NC1CCCC1` gave CHO-K1 Ca ag inactive, TRPN1 ag inactive, TRPML3 agonist inactive, CHO-K1 Ca PAM inactive and CHO-K1 Ca antag 26.
COCCNC(=O)CN1C(=O)CSc2cc(S(=O)(=O)N3CCCCCC3)ccc21 was read as CHO-K1 Ca ag inactive, TRPN1 ag inactive, TRPML3 agonist inactive, CHO-K1 Ca PAM inactive and CHO-K1 Ca antag 35.
Screening Cc1nn(-c2ccccc2)c(-c2ccccc2[N+](=O)[O-])c1CC#N returned CHO-K1 Ca ag inactive, CHO-K1 Ca PAM inactive and CHO-K1 Ca antag inactive.
Screening Cc1ccc(S(=O)(=O)CC(c2ccccc2)N2CCOCC2)cc1 (centres undefined) returned CHO-K1 Ca ag inactive, TRPN1 ag inactive, TRPML3 agonist inactive, CHO-K1 Ca PAM inactive and CHO-K1 Ca antag inactive.
For CS(=O)(=O)N1CCCC(c2nc(-c3ccc(S(=O)(=O)NCc4ccccc4)cc3)no2)C1 (centres undefined) the results were CHO-K1 Ca ag inactive, TRPN1 ag inactive, TRPML3 agonist inactive, CHO-K1 Ca PAM inactive and CHO-K1 Ca antag 33.5.
`O=C(c1cc2ccccc2o1)N1CCCC1` gave CHO-K1 Ca ag inactive, TRPN1 ag inactive, TRPML3 agonist inactive, CHO-K1 Ca PAM inactive and CHO-K1 Ca antag inactive.
Screening COC(=O)c1c(C(=O)OC)c(-c2ccccc2)n2c1CS(=O)(=O)C2 returned CHO-K1 Ca ag inactive, TRPN1 ag inactive, TRPML3 agonist inactive, CHO-K1 Ca PAM inactive and CHO-K1 Ca antag 26.
Screening CCOC(=O)C1=C(C)NC(C)=C(C(=O)OCC)C1c1ccco1 returned CHO-K1 Ca ag inactive, TRPN1 ag inactive, TRPML3 agonist inactive, CHO-K1 Ca PAM inactive and CHO-K1 Ca antag inactive.
Screening CCOC(=O)[C@]12CCCC=C1N(Cc1ccc3c(c1)OCO3)C(=O)[C@H](CC(=O)NCC13CC4CC(CC(C4)C1)C3)C2 returned CHO-K1 Ca ag inactive, CHO-K1 Ca PAM inactive and CHO-K1 Ca antag inactive.
Screening COc1ccc(-c2ccc(CN3C(C)C(=O)N(Cc4cn(CC5CCCCC5)nn4)CCS3(=O)=O)cc2)cc1 (centres undefined) returned CHO-K1 Ca ag inactive, CHO-K1 Ca PAM inactive and CHO-K1 Ca antag 25.
Cc1cc2nc3c(=O)n(CCc4ccccc4)c(=O)[nH]c3nc2cc1N was read as CHO-K1 Ca ag 26.0, TRPN1 ag 51.0, TRPML3 agonist inactive, CHO-K1 Ca PAM inactive and CHO-K1 Ca antag inactive.
